# Compound activity deposited in PubChem BioAssay by several laboratories.
# Efa HMGR inh – inhibitors of E. faecalis class II HMGR, primary screen, biochemical, Enterococcus faecalis; 0.41% of 190,000 active; purified E. faecalis HMGR, NADPH absorbance 340 nm kinetic; inhibition, % at 10 µM;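 active means inhibition above a set limit, the median over all tested compounds plus 3 SD, cut at about 9.5% in these data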;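 further: enzyme runs in reverse so mevalonate oxidation gives rising NADPH absorbance; 0% = complete reaction with DMSO and 100% = background rate lacking mevalonate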
# Calpain2 inh – inhibitors of pig calpain II, primary screen, biochemical, fluorogenic peptide substrate, 1536-well | AID 1236, 2008 | inhibition, % at 16 µM | purified calpain II, 30 min | 0.37% of 220,000 active;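 active means inhibition above about 50%, limit read from the data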
# PMI act satM6P – human PMI activators, high substrate, primary screen, biochemical, fluorescence intensity, near-saturating mannose 6-phosphate; 0.34% of 190,000 active; Mannose-6-phosphate isomerase (Homo sapiens), P34949; coupled PMI enzyme assay, resazurin fluorescence, 20 min; active compounds read high; 1 = untreated enzyme, 0 = substrate-free blank; activation factor at 20 µM; AID 1216, 2008;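 active means activation factor of 2 or more at 20 µM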
# Target sequence (P34949 whole entry, looked up): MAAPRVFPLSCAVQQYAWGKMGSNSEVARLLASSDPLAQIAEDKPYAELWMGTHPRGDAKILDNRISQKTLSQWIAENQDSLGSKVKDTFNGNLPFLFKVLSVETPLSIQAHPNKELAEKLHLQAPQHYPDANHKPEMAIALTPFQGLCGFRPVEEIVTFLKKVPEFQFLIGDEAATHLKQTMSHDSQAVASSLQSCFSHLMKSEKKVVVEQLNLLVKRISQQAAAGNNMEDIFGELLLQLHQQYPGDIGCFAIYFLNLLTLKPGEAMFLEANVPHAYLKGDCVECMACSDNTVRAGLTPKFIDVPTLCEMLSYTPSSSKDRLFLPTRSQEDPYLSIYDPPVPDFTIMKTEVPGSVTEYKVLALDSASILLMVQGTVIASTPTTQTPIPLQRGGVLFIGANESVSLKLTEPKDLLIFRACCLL
#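 Material: human phosphomannose isomerase with PGI, G6PDH, diaphorase coupling enzymes / Reagent: Man-6-P substrate 1.0 mM / Dosing: single compound dose of 20 µM, 1% DMSO final / Incubation: enzyme reaction with compound 20 min at room temperature / Signal: resorufin fluorescence (Ex 544/Em 590 nm) from resazurin via diaphorase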
# Rad51 HR inh – human RAD51 strand exchange inhibitors, primary screen, biochemical, fluorescence | DNA repair protein RAD51 homolog 1 (Homo sapiens), Q06609 | hRad51 DNA strand exchange, fluorescence dequenching | inhibition, % at 10 µM | 0.085% of 200,000 active | AID 1385, 2008;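 active means inhibition above 40% at the single screening dose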;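 further: 0% = DMSO control wells and 100% = blanks with heterologous ssDNA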
#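 Material: human Rad51–ssDNA filaments; Probe or stimulus: labelled 47-mer dsDNA for strand exchange; Doses: single 10 µM dose; Incubation: 37 °C 15-min filament assembly, 30-min compound preincubation, 15-min exchange; Technique: FRET fluorescence dequenching, excitation 485 nm, emission 520 nm; Measure: Fluorescence-based percent inhibition, control- and blank-normalised; Benchmarks: plate control and blank wells.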
# PMI act – activators of human PMI, primary screen, biochemical, fluorescence intensity, near-Km mannose 6-phosphate | purified human PMI, coupled resazurin fluorescence, 20 min; active compounds read high; 1 = vehicle control, 0 substrate-free wells | AID 1214, 2008 | activation factor at 20 µM | 0.005% of 190,000 active;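 active means activation factor of 2 or more at 20 µM, relative to plate controls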
# * marks the source's active call; other numbers are inactive results; i = inactive; nt = no result shown; ! = not active in a repeat. Rows were chosen to be rich in hits. Some 1.1% of all compounds tested hit in one or more screens of this group.
SMILES,Efa HMGR inh,Calpain2 inh,PMI act satM6P,Rad51 HR inh,PMI act
COc1ccc2c(C)cc(SC3CCOC3=O)nc2c1 (stereo not given),-2,5,0.9,24,1
CCOC(=O)Cc1ccc(NC(=O)c2ccc(C(C)(C)C)cc2)cc1,-3,39,0.9,-1,0.9
Cc1ccc(S(=O)(=O)N(C)CCCC(=O)NC(C)(C)C)cc1,12*,8,1,8,1
Cc1ncc([N+](=O)[O-])n1CC(C)O (stereo not given),16*!,11,1.1,-2,1
COCCN=c1scc(-c2cccs2)n1/N=C/c1ccc(O)c(O)c1O,-8,65*,0.5,-5,0.3
CC(C)C(=O)Nc1cccc(NC(=O)CCN2C(=O)c3ccccc3S2(=O)=O)c1,2,-22,0.9,0,0.9
CC(C)NC(=O)CN1CCN(Cc2nc(C(c3ccccc3)c3ccccc3)no2)CC1,-7,-28,0.9,0,0.9
O=C(COC(=O)c1cccc(C(=O)OCC(=O)NC2CC2)n1)NC1CC1,2,-11,0.8,5,0.8
COCCCC1CCN(Cc2cn[nH]c2-c2cc(OC)c(OC)c(OC)c2)CC1,0,17,1,nt,1
O=C(Nc1ccc2c(c1)OCO2)C1CCN(C(=O)c2ccc(Br)cc2)CC1,-4,-11,0.8,41*,0.9
Cn1c(CCc2ccccc2)n[nH]c1=S,-4,-33,1,0,1
COc1ccc(C(=O)C23CC4CC(C2)CC(C(=O)c2ccc(OC)cc2)(C4)C3)cc1,0,63*,1,nt,0.9
O=C1Nc2ccccc2N2CCCC12 (stereo not given),-8,-156,1.8,0,1.2
N/N=C(/Cc1nc2ccccc2[nH]1)c1ccc([N+](=O)[O-])cc1,-5,30,1,-6,1.1
CC(C)(CO)NC(=O)CC1C(=O)NCCN1CC(c1ccccc1)c1ccccc1 (stereo not given),10*,-31,0.8,3,1
CCOC(=O)C1CCN(C(=O)c2ccco2)CC1,-4,-11,1,76*,1.1
CN(C)c1oc(-c2ccccc2Cl)nc1P(=O)(c1ccccc1)c1ccccc1,-6,-6,1,8,0.9
Cc1cc(/C=C2\SC(=Nc3ccccc3)NC2=O)c(C)n1-c1ccc(S(N)(=O)=O)cc1,6,-110,1.1,-13,1
O=C(Nc1ccccc1N1CCOCC1)c1cc(Br)c(Br)s1,-1,8,0.9,22,1
Cc1ccc2c(c1)C1C=CCC1C(C(=O)O)N2 (stereo not given),3,-22,1.8,nt,1.5
Clc1ccccc1-c1nnc(CNC2CC2)o1,0,-16,0.9,-4,0.7
Cc1ccc(/C=C2\CCCC3=C2NC(=S)NC3c2ccc(C)cc2)cc1 (stereo not given),-6,-12,2*,3,1.6
O=C(O)c1cccc2c1C(=O)c1ccccc1C2=O,0,18,2.5*,-1,1.8
CCC(C)(C)NC(=O)CN(Cc1ccccc1Cl)C(=O)CCC(=O)Nc1cc(C)ccn1,4,-3,nt,7,nt
O=[N+]([O-])c1ccc(NCc2ccccc2)nc1,-4,52*,0.9,nt,0.8
SMILES,Efa HMGR inh,Calpain2 inh,PMI act satM6P,Rad51 HR inh,PMI act
CCOC(=O)CNc1nc(Cl)c(C#N)s1,-5,7,0.8,-10,0.9
Cc1cc2cc(CNC(=S)NC3CCCCC3)ccc2[nH]1,0,87*,0.9,3,1.1
COC(=O)c1cc2n(n1)CCN(Cc1ccc(F)cc1)C2=O,4,15,1,46*,1
CCOC(=O)c1cnc(-n2nc(C)cc2C)nc1Nc1ccc(OC)cc1,-3,54*,0.8,-1,0.9
O=C(c1cc2c(s1)-c1ccccc1S(=O)(=O)C2)N1CCN(Cc2ccccc2)CC1,-2,-19,0.9,nt,0.9
CCCc1ccc(OC(=O)c2ccc(O)cc2Cl)cc1,4,62*,0.9,-9,0.9
CCN(CC)S(=O)(=O)c1ccc(OC)c(NC(=O)C(Cc2ccccc2)N2C(=O)c3ccccc3C2=O)c1 (stereo not given),0,-26,1,-7,0.9
CCS(=O)(=O)CCn1c([N+](=O)[O-])cnc1C,14*,-4,1,-7,1
CCCCSc1nnc2c(n1)OC(C(=O)c1ccccc1)Nc1ccccc1-2 (stereo not given),-6,65*,1.9,nt,1.6
Nn1c(Cc2cccc3ccccc23)nnc1SCc1ccc(Cl)c(Cl)c1,-5,55*,0.9,22,0.9
O=C1CC(c2ccccc2)=Nc2ccccc2N1,-2,16,1,0,1
Nc1ccc(O)c2c1C(=O)c1ccccc1C2=O,-10,-14,0.6,-8,0.9
COc1cccc(C=NCCNC(=O)c2nonc2N)c1O,-5,101*,0.7,-5,0.8
Cc1nnc2n(Cc3ccccc3)c(=O)c3c4c(sc3n12)CN(Cc1ccccc1)CC4,nt,nt,0.9,nt,0.9
O=C(NCc1ccccc1Cl)C1CCCN(c2nc3ccsc3c(=O)s2)C1 (stereo not given),-1,53*,1.1,-2,1
Cc1ccc(C(=O)N2CCN(c3ccccn3)CC2)cc1[N+](=O)[O-],10*,6,1,3,1
COc1cc(NC(=S)NCCC(c2ccccc2)c2ccccc2)cc(OC)c1,-4,5,1,nt,1
COc1ccccc1NC(=O)Nc1ccc(F)c(F)c1,-6,-5,0.9,41*,0.9
c1ccc2cc3[nH]c(CN4CCOCC4)nc3cc2c1,10*,-34,0.9,2,1
Cc1cccc(C)c1NC(=S)NC(C)CCc1ccccc1 (stereo not given),-8,31,1.1,4,1
COc1ccc(C)cc1NC(=O)c1ccc([N+](=O)[O-])cc1[N+](=O)[O-],5,-28,0.9,3,1
COC(=O)[C@@]1(Cc2ccc(F)cc2)[C@H]2c3cc(C(=O)N(C)C)n(Cc4c(CO)[nH]cc(C)c4=O)c3C[C@H]2CN1C(=O)c1ccccc1,-7,-36,0.9,5,1
CC(C)c1ccc(/C=N/Nc2ccc(C(=O)O)cc2)cc1,-3,-6,2.5*,0,1.8
O=C(O)c1cc(-c2ccccc2)n(-c2ccccc2C(=O)O)n1,9.6*,-11,1.2,-3,1.1
Cc1cc(C)n(-c2nc3c(c(=O)[nH]c(=O)n3C)n2Cc2ccc(F)cc2)n1,-4,-7,1,66*,1
O=C1C(c2ccccc2)SC(=Nc2ccccc2)N1S(=O)(=O)c1ccccc1 (stereo not given),-5,54*,1,-2,0.7
CCOC(=O)c1ccc(NC(=O)COC(=O)c2cccc(Oc3ccccc3)c2)cc1,-2,19,0.9,14,0.9
FC(F)(F)c1nnc2ccc(N3CCCC3)nn12,0,10,0.9,57*,0.9
CCOC(=O)/C(=N/Nc1ccccc1)N1CCCc2ccccc21,-2,29,2.4*,1,1.5
